Assay outcomes (PubChem)
NR2F2 inh: inhibitors of human COUP-TFII (NR2F2); P24468; HEK293T NGFI-A luciferase reporter, luminescence; inhibition, % at 8.6 µM; 370,000 tested, 0.7% active;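 active = inhibition above a per-plate cutoff, mean inhibition of test wells between control levels plus 3 SD, cut at about 38% in these data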;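 note: cells cotransfected with COUP-TFII expression vector driving the NGFI-A reporter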
GalR3 antagonist: human GalR3 antagonism; O60755; HEK293 GalR3-CNG cAMP membrane potential fluorescence; galR3 body fused to GalR1 C-terminus; inhibition, % at 3 µM; 360,000 tested, 0.44% active; AID 651719;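 active = inhibition above the screen-wide average plus 3 SD, cut at about 13% in these data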;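 note: forskolin and galanin both at EC90 stimulate the cells; cAMP rise reported by CNG channel membrane potential dye signal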
CHT PAM: allosteric activators of human choline transporter CHT | AID 488977 | B-score at 10 µM | CHT-expressing cells, membrane potential dye, choline EC20; active compounds read high; LV-AA mutant CHT in HEK293 cells | 310,000 tested, 0.49% active;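 active = initial fluorescence not abnormally high and integrated response B-score, plate-corrected, over 3 SD above library mean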
Target sequence (Q9GZV3 whole entry, looked up): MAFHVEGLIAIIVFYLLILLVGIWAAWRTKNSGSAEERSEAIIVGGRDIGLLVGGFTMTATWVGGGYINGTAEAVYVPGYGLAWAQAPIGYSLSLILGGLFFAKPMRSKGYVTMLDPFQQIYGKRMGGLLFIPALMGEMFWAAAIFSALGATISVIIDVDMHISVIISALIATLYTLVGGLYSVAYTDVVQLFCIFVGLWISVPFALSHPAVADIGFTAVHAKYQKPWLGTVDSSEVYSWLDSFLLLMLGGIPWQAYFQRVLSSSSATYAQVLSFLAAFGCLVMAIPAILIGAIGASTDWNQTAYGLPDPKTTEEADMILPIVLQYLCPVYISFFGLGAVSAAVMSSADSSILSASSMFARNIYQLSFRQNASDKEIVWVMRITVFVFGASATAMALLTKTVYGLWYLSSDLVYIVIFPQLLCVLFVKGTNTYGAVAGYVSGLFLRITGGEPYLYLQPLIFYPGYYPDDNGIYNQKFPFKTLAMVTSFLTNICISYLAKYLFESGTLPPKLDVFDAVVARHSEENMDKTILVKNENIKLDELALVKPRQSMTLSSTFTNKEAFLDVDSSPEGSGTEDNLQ
NR2E3 ag-1: agonists of human nuclear receptor NR2E3; AID 2300; inhibition of corepressor binding, % at 4.78 µM; Q9Y5X4; 320,000 tested, 0.12% active; GST-NR2E3/biotin-RetCOR TR-FRET, 1536-well;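 active = percent inhibition above the cutoff of mean plus 3 SD of all tested compounds, set per screening campaign, cut at about 20% in these data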
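Test system – NR2E3–RetCOR corepressor complex · Quantity – NR2E3 fusion 1.35 nM · Buffer or medium – Tris pH 7.5 · Incubation – Compound–protein incubation for 5 h at 4 °C · Technique – TR-FRET, Eu(K)-anti-GST donor, streptavidin-D2 acceptor, ex 340, em 617/671 nm · Evaluation – percent inhibition of 671/617 nm emission ratio versus biotin and DMSO controls · Plate – 1536-well format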
CHT inh: human CHT choline transport inhibition; Q9GZV3; CHT-expressing cells, membrane potential dye, choline response; active compounds read low; B-score at 10 µM; 310,000 tested, 0.86% active; AID 488975;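 active = B-score over 3 SD under the library average, and starting fluorescence ratio not unusually high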;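 note: choline stimulus applied at its EC90 after an EC20 pre-addition; B-score computed on integrated fluorescence ratio after choline addition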
NR2E3 ag-2: activates human NR2E3 receptor. Q9Y5X4. CHO-S Gal4-NCOR/VP16-NR2E3 two-hybrid, luciferase. inhibition of corepressor binding, % at 3.98 µM. 360,000 tested, 0.35% active;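 active = inhibition above the mean of all tested compounds plus 3 SD, cut at about 70% in these data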;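 note: higher means lower luciferase signal from less NR2E3 corepressor binding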
NR2E3 ag conf: NR2E3 agonism confirmed in two-hybrid assay | shares compounds with NR2E3 ag-2 | CHO-S mammalian two-hybrid NR2E3-NCOR, luciferase luminescence | inhibition, % at 3.98 µM | 2,300 tested, 51% active;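 active = average inhibition above a cutoff equal to the mean inhibition of all tested compounds plus one SD, cut at about 70% in these data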
VP16 counter: counter-screen for NR2E3 agonists: GAL4-VP16 reporter inhibitors | shares compounds with NR2E3 ag-2 | CHO-S GAL4-VP16 luciferase reporter, luminescence | inhibition, % at 3.98 µM | 2,300 tested, 29% active | AID 624379;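 active = mean inhibition above a cutoff equal to the average over all tested compounds plus one standard deviation, cut at about 70% in these data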;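 note: luciferase from a UAS reporter driven by GAL4-VP16 transactivation; higher means less reporter light so more repression of VP16 activity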
A number is an active result; i = inactive; nt = no result given. A selection: hits, their analogues and other compounds. The true share with any hit is near 2.3%.

SMILES | NR2F2 inh | GalR3 antagonist | CHT PAM | NR2E3 ag-1 | CHT inh | NR2E3 ag-2 | NR2E3 ag conf | VP16 counter
COC(=O)C[C@]1(C(=O)OC)CN(C#N)N(c2ccc(Cl)cc2)C12c1ccccc1-c1ccccc12 | 102.3 | i | i | i | i | 88.6 | 80.5 | i
CCOc1ccc(-n2c(-c3ccoc3)nc3ccccc3c2=O)cc1 | i | i | i | i | i | i | nt | nt
CN(C)C(=S)SSC(=S)N(C)C | i | nt | i | i | i | 94.7 | i | i
CCN(CC)C(=O)c1ccc(NC(=O)c2cccc(S(=O)(=O)N3CCN(Cc4ccccc4)CC3)c2)cc1 | i | i | i | i | i | i | i | i
CSCCC(c1nnnn1-c1ccc2c(c1)OCCO2)N1CCC(n2c(=O)[nH]c3ccccc32)CC1 (configuration not stated) | i | i | nt | nt | nt | i | i | i
Oc1cc(Cl)c(Cl)c(Cl)c1Cl | i | i | nt | nt | nt | 73.9 | i | 74.9
O=c1[nH]sc2cc(F)ccc12 | i | i | nt | nt | nt | i | i | i
O=c1[nH]c2ccccc2n1C1CCN(C(c2ccccc2OC(F)(F)F)c2nnnn2-c2ccc3c(c2)OCCO3)CC1 (configuration not stated) | i | i | nt | nt | nt | i | i | i
Cc1ccc2nc(-c3ccc(CN4CCC(n5c(=O)[nH]c6cc(Cl)ccc65)CC4)cc3)c(-c3ccccc3)nc2c1 | i | i | nt | nt | nt | nt | nt | nt
CN(Cc1cccc(-c2ccncc2)c1)C(=O)Oc1ccc([N+](=O)[O-])cc1 | nt | nt | nt | nt | nt | 89.6 | 80.8 | 74.3
COC(=O)C1C(c2ccc(I)cc2)CC2CCC1N2C (configuration not stated) | i | i | nt | nt | nt | nt | nt | nt
Cc1c(NS(=O)(=O)c2ccccc2)ccc([N+](=O)[O-])c1Cl | i | i | nt | nt | nt | 84.6 | 95.6 | 84.4
C=CCN1CC[C@]23c4c5ccc(O)c4OC2C(=O)CC[C@@]3(O)[C@H]1C5 (some centres not stated) | i | i | nt | nt | nt | nt | nt | nt
CN(C(=O)Oc1ccc([N+](=O)[O-])cc1)c1ccccc1 | i | i | i | i | i | i | nt | nt
COc1cccc(C(=O)NCCN2CCC3(CC2)C(=O)NCN3c2ccccc2)c1 | i | i | nt | nt | nt | nt | nt | nt
COC1C(OC(=O)c2ccc(C)[nH]2)C(O)C(Oc2ccc3c(O)c(NC(=O)c4ccc(O)c(CC=C(C)C)c4)c(=O)oc3c2Cl)OC1(C)C (configuration not stated) | i | i | i | i | i | 80.9 | i | i
CC1=CC(O)C(O)C2(C)C1CC1OC(=O)C(O)C3C(C)C(O)C4(O)OCC13C42 (configuration not stated) | nt | nt | nt | nt | nt | i | nt | nt
O=c1[nH]c2ccccc2n1C1CCN(C(c2ccccc2)c2nnnn2-c2ccc3c(c2)OCCO3)CC1 (configuration not stated) | i | i | nt | nt | nt | i | nt | nt
CCN(CC)C(=O)c1ccc(NC(=O)c2cc(S(=O)(=O)N3CCCCCC3)ccc2OC)cc1 | i | i | i | i | i | i | nt | nt
COC(=O)[C@]12OC[C@]34C([C@@H](O)[C@@H]1O)[C@]1(C)CC(=O)C(O)=C(C)[C@@H]1C[C@H]3OC(=O)[C@H](O)[C@@H]24 (some centres not stated) | 75.8 | i | i | i | i | i | i | i
CC(=O)OCC12CC(OC(=O)CC(C)C)C(C)=CC1OC1C(O)C(OC(C)=O)C2(C)C12CO2 (configuration not stated) | 91.5 | i | nt | nt | nt | 100.6 | 99.8 | 99.4
C=CC1C[N+]2(C)CCC1CC2C(O)c1ccnc2ccccc12 (configuration not stated) | i | i | nt | nt | nt | nt | nt | nt
CCOc1ccc(-c2c(C)n(-c3ccc(OCC)cc3)c3[n+]2CCCCC3)cc1 | 90.4 | 18.7 | i | i | i | i | 97.0 | i
COc1cc(CCN)c(OC)cc1C | i | i | nt | nt | nt | nt | nt | nt
O=c1[nH]c2cc(Cl)ccc2n1C1CCN(Cc2ccc(-c3nc4ccccc4nc3-c3ccccc3)cc2)CC1 | i | i | nt | nt | nt | nt | nt | nt
